Test results: ChEMBL document CHEMBL3632567, “Selective Allosteric Antagonists for the G Protein-Coupled Receptor GPRC6A Based on the 2-Phenylindole Privileged Structure Scaffold” (J Med Chem, 2015)

What was measured:
[1] = molecular target: T1, G-protein coupled receptor family C group 6 member A (Mus musculus) (UniProt Q8K4Z6); test: Relative antagonist potency at mouse GPRC6A receptor expressed in HEK293 cells assessed as L-ornithine-induced inositol monophosphate accumulation after 1 hr by FRET assay relative to 2-[methyl-(2-morpholino-2-oxo-ethyl)amino]-1-(2-phenyl-1H-indol-3-yl)ethanone
T1 sequence (whole entry): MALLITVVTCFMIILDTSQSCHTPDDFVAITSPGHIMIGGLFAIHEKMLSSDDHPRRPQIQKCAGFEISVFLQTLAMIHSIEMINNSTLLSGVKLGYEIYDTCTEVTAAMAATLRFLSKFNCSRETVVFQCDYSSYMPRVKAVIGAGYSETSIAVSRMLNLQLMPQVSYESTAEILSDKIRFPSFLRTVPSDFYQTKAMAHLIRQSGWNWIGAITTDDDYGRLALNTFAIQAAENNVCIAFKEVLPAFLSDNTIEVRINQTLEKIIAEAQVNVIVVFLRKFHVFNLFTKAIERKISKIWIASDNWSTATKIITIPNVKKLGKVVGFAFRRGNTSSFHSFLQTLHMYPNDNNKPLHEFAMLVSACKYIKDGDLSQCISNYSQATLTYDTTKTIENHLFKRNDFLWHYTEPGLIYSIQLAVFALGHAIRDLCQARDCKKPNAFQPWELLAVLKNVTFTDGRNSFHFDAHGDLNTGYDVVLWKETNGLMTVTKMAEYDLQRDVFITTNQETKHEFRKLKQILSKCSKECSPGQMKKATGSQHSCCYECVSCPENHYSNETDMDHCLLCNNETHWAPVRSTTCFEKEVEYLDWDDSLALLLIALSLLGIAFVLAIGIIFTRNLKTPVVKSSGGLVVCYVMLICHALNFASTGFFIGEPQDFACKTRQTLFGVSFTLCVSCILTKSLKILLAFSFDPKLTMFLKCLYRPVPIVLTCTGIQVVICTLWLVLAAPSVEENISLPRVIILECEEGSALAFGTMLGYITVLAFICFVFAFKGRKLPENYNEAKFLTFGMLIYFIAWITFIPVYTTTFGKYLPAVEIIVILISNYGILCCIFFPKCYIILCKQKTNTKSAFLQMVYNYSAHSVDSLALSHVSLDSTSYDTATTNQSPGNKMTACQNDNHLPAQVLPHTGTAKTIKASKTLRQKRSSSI

[2] = molecular target: T2, G-protein coupled receptor family C group 6 member A (Mus musculus, UniProt Q8K4Z6); test: Antagonist activity at mouse GPRC6A receptor expressed in HEK293 cells assessed as inhibition of L-ornithine-induced inositol monophosphate accumulation after 1 hr by FRET assay; assay type: functional, cell-based
T2 sequence (Q8K4Z6 whole entry): T1 sequence (whole entry)
Procedure, shortened: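 HEK-293T cells transiently co-transfected (Lipofectamine 2000, 48 h before assay) with mouse GPRC6A and Gq(G66D), 1:1, 12,500 cells/well on poly-D-lysine. Cells washed twice in HBSS/HEPES/BSA pH 7.4, then 1 h at 37 °C with compounds (up to 400 µM, 2% DMSO final) plus 500 µM L-ornithine in LiCl Ligand Buffer. IP1 read by HTRF; curves triplicate, ≥3 experiments; relative potency = IC50(reference)/IC50 × 100.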

[3] = molecular target: Muscarinic acetylcholine receptor M3 (Homo sapiens, UniProt P20309); test: Antagonist activity at human muscarinic M3 receptor expressed in HEK293 cells assessed as inhibition of carbachol-induced inositol monophosphate accumulation after 1 hr by FRET assay; assay type: functional, cell-based
Chain of Muscarinic acetylcholine receptor M3 (P20309 whole entry): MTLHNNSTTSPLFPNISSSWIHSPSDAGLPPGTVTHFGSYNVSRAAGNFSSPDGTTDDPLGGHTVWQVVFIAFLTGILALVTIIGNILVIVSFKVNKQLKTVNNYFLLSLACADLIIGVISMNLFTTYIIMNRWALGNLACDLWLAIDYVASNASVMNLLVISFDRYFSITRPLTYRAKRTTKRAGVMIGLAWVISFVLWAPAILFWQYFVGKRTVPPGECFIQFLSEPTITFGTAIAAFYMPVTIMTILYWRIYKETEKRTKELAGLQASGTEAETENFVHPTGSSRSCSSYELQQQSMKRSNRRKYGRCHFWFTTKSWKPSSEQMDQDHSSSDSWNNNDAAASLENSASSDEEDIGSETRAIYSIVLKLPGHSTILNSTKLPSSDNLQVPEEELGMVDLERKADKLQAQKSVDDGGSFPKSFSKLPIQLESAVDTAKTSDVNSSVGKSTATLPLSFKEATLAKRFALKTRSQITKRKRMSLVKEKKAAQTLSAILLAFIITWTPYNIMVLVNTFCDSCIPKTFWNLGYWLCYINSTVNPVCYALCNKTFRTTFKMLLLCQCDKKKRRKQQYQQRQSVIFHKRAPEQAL
Procedure, shortened: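 HEK-293T cells transfected with empty pCIneo to use their native human M3 receptors, 12,500/well, assayed 48 h later. After two HBSS/HEPES/BSA pH 7.4 washes, cells were stimulated 1 h at 37 °C with 1 mM carbachol plus compounds (2% DMSO final) in LiCl-containing Ligand Buffer. IP1 quantified by HTRF against standard; triplicate curves, at least three experiments.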

[4] = molecular target: T3, 5-hydroxytryptamine receptor 2C (Homo sapiens, UniProt P28335); test: Antagonist activity at human 5HT2C receptor expressed in HEK293 cells assessed as inhibition of serotonin-induced inositol monophosphate accumulation after 1 hr by FRET assay; assay type: functional, cell-based
T3 sequence (P28335 whole entry): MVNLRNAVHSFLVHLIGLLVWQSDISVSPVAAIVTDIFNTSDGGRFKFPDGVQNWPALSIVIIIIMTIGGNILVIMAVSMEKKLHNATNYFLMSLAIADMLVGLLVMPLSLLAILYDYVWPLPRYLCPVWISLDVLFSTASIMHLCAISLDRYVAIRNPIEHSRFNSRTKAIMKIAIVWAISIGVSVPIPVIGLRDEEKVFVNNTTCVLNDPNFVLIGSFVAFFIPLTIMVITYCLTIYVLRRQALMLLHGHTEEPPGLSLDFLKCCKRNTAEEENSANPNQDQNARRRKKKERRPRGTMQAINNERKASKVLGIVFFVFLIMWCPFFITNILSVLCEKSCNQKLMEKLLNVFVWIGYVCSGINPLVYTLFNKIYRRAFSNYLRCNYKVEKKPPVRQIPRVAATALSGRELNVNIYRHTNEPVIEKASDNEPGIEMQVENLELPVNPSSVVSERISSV
Procedure, shortened: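 HEK-293T cells transiently transfected with human 5-HT2C (0.25 µg DNA/well), seeded 12,500/well 48 h before assay. After two HBSS/HEPES/BSA pH 7.4 washes, compounds in 2% DMSO final with 1 µM serotonin in Ligand Buffer (1 mM CaCl2, 1 mM MgCl2, LiCl, pH 7.4) applied 1 h at 37 °C. Lysate IP1 measured by HTRF (665/615 nm ratio vs standard); pIC50 by nonlinear regression, triplicate, ≥3 experiments.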

[5] = molecular target: T4, Extracellular calcium-sensing receptor (Rattus norvegicus, UniProt P48442); test: Antagonist activity at rat CaSR expressed in HEK293 cells assessed as inhibition of Ca2+-induced inositol monophosphate accumulation after 30 min by FRET assay
T4 sequence (P48442 whole entry): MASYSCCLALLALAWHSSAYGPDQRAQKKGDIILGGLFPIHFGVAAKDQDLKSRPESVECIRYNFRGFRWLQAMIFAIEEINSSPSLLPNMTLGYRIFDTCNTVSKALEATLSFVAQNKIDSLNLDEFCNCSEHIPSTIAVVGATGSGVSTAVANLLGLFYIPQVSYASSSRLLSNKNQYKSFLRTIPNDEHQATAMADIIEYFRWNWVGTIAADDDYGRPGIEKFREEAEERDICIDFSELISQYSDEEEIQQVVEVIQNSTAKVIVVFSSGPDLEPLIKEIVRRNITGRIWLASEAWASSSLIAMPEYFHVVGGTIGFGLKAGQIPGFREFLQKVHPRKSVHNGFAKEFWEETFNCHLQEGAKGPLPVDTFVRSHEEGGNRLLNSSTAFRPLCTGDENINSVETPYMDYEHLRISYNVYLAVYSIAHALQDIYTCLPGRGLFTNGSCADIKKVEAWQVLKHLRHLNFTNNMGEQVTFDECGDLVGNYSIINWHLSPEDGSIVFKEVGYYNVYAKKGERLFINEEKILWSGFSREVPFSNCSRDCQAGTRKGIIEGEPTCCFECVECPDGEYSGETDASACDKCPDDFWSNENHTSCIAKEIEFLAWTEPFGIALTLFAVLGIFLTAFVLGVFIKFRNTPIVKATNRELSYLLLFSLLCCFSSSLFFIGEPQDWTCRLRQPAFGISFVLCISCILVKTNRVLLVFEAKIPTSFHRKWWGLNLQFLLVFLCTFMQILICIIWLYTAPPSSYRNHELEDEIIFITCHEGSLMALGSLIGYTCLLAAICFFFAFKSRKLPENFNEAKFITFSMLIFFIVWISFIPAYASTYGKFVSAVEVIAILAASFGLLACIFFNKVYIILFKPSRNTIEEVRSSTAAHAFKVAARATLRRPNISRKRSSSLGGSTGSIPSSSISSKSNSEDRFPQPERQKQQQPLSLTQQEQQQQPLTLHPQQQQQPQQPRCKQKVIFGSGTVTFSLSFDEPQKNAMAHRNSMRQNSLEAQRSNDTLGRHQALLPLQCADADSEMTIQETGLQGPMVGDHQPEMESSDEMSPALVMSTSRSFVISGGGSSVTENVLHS

[6] = molecular target: Metabotropic glutamate receptor 5 (Rattus norvegicus, UniProt P31424); test: Antagonist activity at rat mGluR5 expressed in CHO cells assessed as inhibition of L-glutamate-induced inositol monophosphate accumulation after 1 hr by FRET assay; assay type: functional, cell-based
Chain of Metabotropic glutamate receptor 5 (P31424 whole entry): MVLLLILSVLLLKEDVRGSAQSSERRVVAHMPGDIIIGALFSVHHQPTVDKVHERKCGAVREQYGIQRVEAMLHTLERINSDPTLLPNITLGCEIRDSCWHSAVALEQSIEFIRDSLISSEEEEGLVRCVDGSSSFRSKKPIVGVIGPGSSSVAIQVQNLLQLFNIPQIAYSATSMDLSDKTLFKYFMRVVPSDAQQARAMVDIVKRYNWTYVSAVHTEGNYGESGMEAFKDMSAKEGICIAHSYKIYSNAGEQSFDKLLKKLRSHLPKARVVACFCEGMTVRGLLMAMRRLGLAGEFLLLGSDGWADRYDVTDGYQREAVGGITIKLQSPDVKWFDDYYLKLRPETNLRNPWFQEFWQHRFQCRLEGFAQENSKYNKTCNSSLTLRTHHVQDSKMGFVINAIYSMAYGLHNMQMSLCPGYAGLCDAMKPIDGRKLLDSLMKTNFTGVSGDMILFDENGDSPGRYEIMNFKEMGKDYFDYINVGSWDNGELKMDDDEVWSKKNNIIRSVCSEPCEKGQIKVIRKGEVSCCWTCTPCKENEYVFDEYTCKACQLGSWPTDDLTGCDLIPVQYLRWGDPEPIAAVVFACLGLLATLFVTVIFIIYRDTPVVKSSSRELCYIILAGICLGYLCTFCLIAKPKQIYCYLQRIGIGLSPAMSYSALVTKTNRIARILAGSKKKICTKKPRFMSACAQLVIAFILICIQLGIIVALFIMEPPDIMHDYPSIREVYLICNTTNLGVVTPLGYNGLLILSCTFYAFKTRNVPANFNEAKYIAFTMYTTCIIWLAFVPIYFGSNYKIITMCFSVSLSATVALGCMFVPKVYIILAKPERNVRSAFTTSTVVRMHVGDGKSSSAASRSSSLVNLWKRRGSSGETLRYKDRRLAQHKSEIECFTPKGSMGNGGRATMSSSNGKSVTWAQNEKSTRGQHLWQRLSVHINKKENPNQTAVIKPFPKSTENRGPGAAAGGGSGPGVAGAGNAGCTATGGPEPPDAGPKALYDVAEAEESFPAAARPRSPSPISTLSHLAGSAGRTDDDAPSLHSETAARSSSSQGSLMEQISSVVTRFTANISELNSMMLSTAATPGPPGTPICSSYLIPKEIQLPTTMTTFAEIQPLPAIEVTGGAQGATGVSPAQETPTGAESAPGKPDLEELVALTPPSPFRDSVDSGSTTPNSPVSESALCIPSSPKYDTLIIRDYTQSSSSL
Procedure, shortened: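 CHO cells stably expressing rat mGluR5, kept in DMEM with 10% dialyzed FBS and 1% L-proline, 37 °C, 5% CO2. After two washes in HBSS/HEPES/BSA pH 7.4, cells were stimulated 1 h at 37 °C with 100 µM L-glutamate and compounds (2% DMSO final) in LiCl Ligand Buffer. IP1 accumulation by HTRF; triplicate curves, ≥3 experiments.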

| Structure (SMILES) | Relative potency [1] | IC50 [2] [µM] | IC50 [3] [µM] | IC50 [4] [µM] | IC50 [5] [µM] | IC50 [6] [µM] |
| --- | --- | --- | --- | --- | --- | --- |
| CN(CC(=O)c1c(-c2ccc(F)cc2)[nH]c2ccccc12)CC(=O)N1CCOCC1 | 103 | 21.3 |  |  |  |  |
| COc1ccc(-c2[nH]c3ccccc3c2C(=O)CN(C)CC(=O)N2CCOCC2)cc1 |  | 9.33 | 4.17 | 51.3 | 56.2 | 41.7 |
| COc1ccc2[nH]c(-c3ccccc3)c(C(=O)CN(C)CC(=O)N3CCOCC3)c2c1 | 33 | 66.1 |  |  |  |  |
| CN(CCN1CCOCC1)CC(=O)c1c(-c2ccccc2)[nH]c2ccccc12 |  | 6.17 | 58 | 269 | 347 | 269 |
| O=C(CNCC(=O)N1CCOCC1)c1c(-c2ccccc2)[nH]c2ccccc12 | 9 | 256 |  |  |  |  |
| CN(CC(=O)c1c(-c2ccccc2)[nH]c2ccccc12)CC(=O)N1CCCC1 | 38 | 57.3 |  |  |  |  |
| CN(CC(=O)c1c(-c2ccccc2)[nH]c2ccc(CC(=O)N(C)C)cc12)CC(=O)N1CCOCC1 | < 6 | > 400 |  |  |  |  |
| CN(CC(=O)N1CCOCC1)C(=O)c1c(-c2ccccc2)[nH]c2ccccc12 | < 6 | > 400 |  |  |  |  |
| CN(CC(=O)c1c(-c2ccccc2)[nH]c2ccccc12)CC(=O)N1CCOCC1 |  | 21.9 | 27.5 | 214 | 316 | 224 |
| O=C(CN1CCCC(C(=O)N2CCOCC2)C1)c1c(-c2ccccc2)[nH]c2ccccc12 (centres undefined) |  | 5.5 | 51.3 | 209 | 240 | 263 |
| CN(CC(=O)c1c(CO)[nH]c2ccccc12)CC(=O)N1CCOCC1 | < 6 | > 400 |  |  |  |  |
| CN(CC(=O)N1CCOCC1)CC(O)c1c(-c2ccccc2)[nH]c2ccccc12 (centres undefined) | < 6 | > 400 |  |  |  |  |
| CN(CC(=O)c1c(-c2ccco2)[nH]c2ccccc12)CC(=O)N1CCOCC1 | 9 | 248 |  |  |  |  |
| CN(CC(=O)c1c[nH]c2ccccc12)CC(=O)N1CCOCC1 | < 6 | > 400 |  |  |  |  |
| CN(CCc1c(-c2ccccc2)[nH]c2ccccc12)CC(=O)N1CCOCC1 | 17 | 132 |  |  |  |  |
| CN(CC(=O)c1c(-c2ccccc2)[nH]c2ccc(F)cc12)CC(=O)N1CCOCC1 | 55 | 39.8 |  |  |  |  |
